The results in this text go back to ChEMBL document CHEMBL4513216, “Probing the Open Global Health Chemical Diversity Library for Multistage-Active Starting Points for Next-Generation Antimalarials” (ACS Infect Dis, 2020).

The data set in a line: Toxicity liver stage against HepG2, at 10uM. The class given is cell-based. Also on record: test concentration 10 uM, cell line HepG2-A16-CD81EGFP. The settings on record: human, HepG2-A16-CD81EGFP cells; read-out: INHIBITION
Summed up: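 Uninfected HepG2-A16-CD81EGFP cells, 3 × 10^3 per well, 1536-well, plated on prespotted compound at 10 μM final, parasite-free screening media added to match infected plates; puromycin 10 μM positive, DMSO 0.5% negative; run in parallel with 48 h PbLuc assay at 37 °C, 5% CO2; viability by CellTiter-Glo luminescence, normalized to controls.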
As to `CCc1nc(-c2ccc(NC(=O)N3CCOCC3)cc2)no1`, the cytotoxicity at 10 µM is 5.48%.

For the compound `O=C(Nc1ccc(Br)cc1F)c1cc(CN2CCOCC2)on1`, the cytotoxicity at 10 µM turned out to be 6.39%.

Consider `COCCn1c(-c2cccc(OC)c2)cnc1NC(=O)NCCC(C)C`, for which the cytotoxicity at 10 µM turned out to be 12.9%.

In the case of `CCOC(=O)[C@@H]1[C@H]2CN(C(=O)OC)CCN2C[C@H]1c1ccccc1`, the cytotoxicity at 10 µM was 6.72%.

With `COc1cccc(-c2cc(C(=O)Nc3nc[nH]n3)[nH]n2)c1`, the cytotoxicity at 10 µM was -5.51%.

Take `O=C(Nc1ncnc2c1CCC2)c1cccc(F)c1`: the cytotoxicity at 10 µM was -172%.

Regarding `CC(=O)OC1CN(c2nc3c(C)cccc3s2)C1`, the cytotoxicity at 10 µM is -5.14%.

For the compound `Cn1cccc1C(=O)N1CCC2(CC1)CN(S(C)(=O)=O)c1ccccc12`, the cytotoxicity at 10 µM was 4.73%.

In the case of `O=S(=O)(NC1=NCN(CCc2cccs2)CN1)c1ccc(Br)cc1`, the cytotoxicity at 10 µM was -2.35%.

Regarding `COCCC(=O)N1CCC2(CN(Cc3ccc(OC)c(F)c3)C2)C1`, the cytotoxicity at 10 µM is -10.4%.

Turning to `CC(C)c1noc(C2CCN(C(=O)c3cccs3)CC2)n1`, the cytotoxicity at 10 µM amounted to 1.51%.

For `Cc1nc(NCCc2ccccc2)cc(C(=O)N2CCCCC2)n1`, the cytotoxicity at 10 µM is -6.27%.

`Oc1cc(-c2ccccn2)nc(C2CCN(Cc3ccncc3)CC2)n1`: the cytotoxicity at 10 µM was -7.56%.

As for `NC(=O)CN1CCOCC(Cc2cccc(F)c2)C1` (stereo not given), the cytotoxicity at 10 µM was -12.2%.

As to `CC(C)(C)C(=O)Nc1ccc(Oc2ccsc2C(=O)O)cc1`, the cytotoxicity at 10 µM was 7.26%.

Regarding `CC(NS(C)(=O)=O)C(=O)Nc1ccc2oc(C3CC3)nc2c1` (stereo not given), the cytotoxicity at 10 µM turned out to be 2.78%.

Consider `CC(C)C(C#N)N1CCN(C(=O)c2cc(-c3ccccn3)no2)CC1` (stereo not given), for which the cytotoxicity at 10 µM was -1.54%.

For `CC1CCC(O)(CSc2nnnn2C2CC2)CC1` (stereo not given), the cytotoxicity at 10 µM was -1.97%.

For `COc1ccc(CNC(=O)N2CCc3sccc3C2)cc1O`, the cytotoxicity at 10 µM stood at 7.57%.

Turning to `COC(=O)c1cccc(S(=O)(=O)Nc2ccc(Cl)c(C(N)=O)c2)c1`, the cytotoxicity at 10 µM was 7.31%.

On to `CC(C(=O)Nc1ccc(C#N)cc1)N1CCc2ccccc21` (stereo not given), for which the cytotoxicity at 10 µM was -1.5%.

In the case of `COc1cc(CNC(=O)Nc2nnc(C(C)C)s2)ccc1O`, the cytotoxicity at 10 µM is -2.22%.

In the case of `CN(C)C(=O)CS(=O)(=O)Cc1ccn(-c2cccc(F)c2)n1`, the cytotoxicity at 10 µM was found to be 3.03%.

Turning to `CCNC(=O)NCc1ccccc1NS(=O)(=O)c1ccccc1`, the cytotoxicity at 10 µM is 8.27%.

As for `COCCCN1CCC(NC2CSCCc3ccccc32)CC1` (stereo not given), the cytotoxicity at 10 µM was -3.32%.

On to `CCN(CC(F)(F)F)C(=O)C1CCCN(Cc2ccccn2)C1` (stereo not given), for which the cytotoxicity at 10 µM was -2.3%.

In the case of `O=C(CCNS(=O)(=O)c1cccnc1)N1CCOC(c2ccccc2)C1` (stereo not given), the cytotoxicity at 10 µM was 5.11%.

Consider `CC1(C)CCC(CC(=O)O)c2ccccc21` (stereo not given), for which the cytotoxicity at 10 µM was 2.93%.

In the case of `CCNC(=O)N1CCC(NC(=O)NCCc2cc3ccccc3o2)C1` (stereo not given), the cytotoxicity at 10 µM is -51.8%.

As to `CN(CC(O)C1CC1)C(=O)c1ccc(-c2nc(C3CC3)n[nH]2)cc1` (stereo not given), the cytotoxicity at 10 µM is -5.09%.

In the case of `Cc1cccc(OCCNC(=O)C(C)S(=O)(=O)c2ccccn2)c1` (stereo not given), the cytotoxicity at 10 µM came out at 5.76%.

With `Cc1cc(CS(=O)(=O)N(C)C(C)c2ccc(Cl)cc2)on1` (stereo not given), the cytotoxicity at 10 µM worked out at 9.72%.

With `COC(=O)NCCC(=O)NC(c1ccc(Cl)cc1)C(F)(F)F` (stereo not given), the cytotoxicity at 10 µM was determined as 7.51%.

As for `Cc1cnn(CCCOc2ccc3c(c2)OCO3)c1`, the cytotoxicity at 10 µM worked out at 8.4%.

As for `CC(C(=O)NC(N)=O)N1CCN(c2ccc(C#N)cc2F)CC1` (stereo not given), the cytotoxicity at 10 µM is -4.4%.

As for `Cc1noc(C)c1S(=O)(=O)N1C[C@@H](C(=O)O)[C@H](c2ccccn2)C1`, the cytotoxicity at 10 µM was -6.71%.

`O=C1O[C@@H]2CN(Cc3ccncc3)C[C@@H]2N1CCCN1CCOCC1`: the cytotoxicity at 10 µM was -6.13%.

As to `Cc1ccc(C(=O)N2CCC3(CCC(=O)N(CCCO)C3)CC2)c(O)c1`, the cytotoxicity at 10 µM was 7.4%.

For the compound `COCCCN1CC2(CCN(C(=O)Cc3csc(C)n3)CC2)CC1=O`, the cytotoxicity at 10 µM turned out to be 5.06%.

As to `Cc1nc(CCN)cc(N2CCOc3ccc(Cl)cc3C2)n1`, the cytotoxicity at 10 µM was -0.29%.

Take `COCCN(Cc1ccsc1)C(=O)c1c(C)cc(C)[nH]c1=O`: the cytotoxicity at 10 µM is -2.42%.

Consider `O=C(c1scc2c1OCCO2)N1CCN(Cc2cccc(F)c2)CC1`, for which the cytotoxicity at 10 µM turned out to be 0.993%.

As to `O=C(O)[C@@H]1CN(C(=O)NCC2CCCCC2)C[C@H]1c1ccccn1`, the cytotoxicity at 10 µM amounted to 7.15%.

For the compound `CN(C)C(=O)N1CCCn2nc(CNC(=O)CCc3ccsc3)cc2C1`, the cytotoxicity at 10 µM was -1.77%.

In the case of `CC[C@@]1(O)CCN(C(=O)c2ccc(-c3ccco3)cc2)C[C@H]1O`, the cytotoxicity at 10 µM is 3.75%.

As for `CN(C)[C@H]1CCCCN(Cc2ccccc2Cn2cccn2)C1`, the cytotoxicity at 10 µM was -130%.

For the compound `COc1cc(N(C)Cc2cc(C(C)(C)C)n[nH]2)ncn1`, the cytotoxicity at 10 µM is -11.1%.

On to `C[C@@H]1CN(Cc2cc(C(F)(F)F)ccc2F)CC[C@@]1(O)C1CC1`, for which the cytotoxicity at 10 µM came to 6%.

As to `COc1ccc(Cl)cc1S(=O)(=O)N(C)CC(=O)Nc1ccon1`, the cytotoxicity at 10 µM was -3.75%.

In the case of `Cc1nc2c(c(N3CCN(Cc4ccco4)CC3)n1)CCNCC2`, the cytotoxicity at 10 µM was -4.27%.

Consider `CCSCC(C)NCc1nc(-c2cccnc2)no1` (stereo not given), for which the cytotoxicity at 10 µM was -7.66%.

Consider `CC(=O)N[C@H]1CN(CC(=O)NCc2ccccc2C)C[C@@H]1C(C)C`, for which the cytotoxicity at 10 µM came out at 1.69%.

For `O=C(Nc1cc(C(F)(F)F)c[nH]c1=O)N1CCSCC1`, the cytotoxicity at 10 µM was -5.1%.

Consider `O=C(O)c1cc(NS(=O)(=O)c2ccc(Br)s2)c(F)cc1F`, for which the cytotoxicity at 10 µM is -7.1%.

On to `Cc1ccc(CNC(=O)CN2CCOC(Cn3cccn3)C2)s1` (stereo not given), for which the cytotoxicity at 10 µM was -24.1%.

As to `CN(C)c1cc(C(=O)N2CCN(c3nccs3)CC2)ccn1`, the cytotoxicity at 10 µM is -10.8%.

Consider `O=C(NCc1ccoc1)Nc1cc(C(F)(F)F)c[nH]c1=O`, for which the cytotoxicity at 10 µM is -0.779%.

As for `Cc1cc(C)n(CC2CCCN2C(=O)Cc2c(C)nn(C)c2C)n1` (stereo not given), the cytotoxicity at 10 µM is -13.8%.

On to `CC(C)c1nc(C2CCCN(C(=O)c3ccc4nncn4c3)C2)no1` (stereo not given), for which the cytotoxicity at 10 µM was -4.38%.

With `COCc1nc(C(=O)N2CCCC2Cn2cc(C)cn2)cs1` (stereo not given), the cytotoxicity at 10 µM is -1.36%.

On to `CCc1noc(C)c1C(=O)N1CCCN(Cc2cscn2)CC1`, for which the cytotoxicity at 10 µM was -0.448%.

Regarding `Cc1nn2cccnc2c1C(=O)N1CCCC(Nc2ccccc2)C1` (stereo not given), the cytotoxicity at 10 µM is 5.82%.

With `CNc1nc(C2CCCN2)nc2c1CCN(S(=O)(=O)C1CCCCC1)C2` (stereo not given), the cytotoxicity at 10 µM was found to be 9.17%.

As to `Cc1cccc(CO[C@@H]2CC[C@H]3[C@H]2OCCN3Cc2nccs2)n1`, the cytotoxicity at 10 µM came out at 5.2%.

Consider `CN(C)CCN1CCCC12CCN(C(=O)c1ccoc1)CC2`, for which the cytotoxicity at 10 µM is -1.83%.

As for `Cc1ccc(CN2C[C@@H]3CCN(Cc4ccncc4)C(=O)[C@H]3C2)s1`, the cytotoxicity at 10 µM is 4.53%.

In the case of `CN1Cc2[nH]nc(COCC3CC3)c2C1`, the cytotoxicity at 10 µM turned out to be 18%.

For the compound `Cc1ncsc1CN1CC[C@H]2OCC[C@@]2(C(=O)NC2CC2)C1`, the cytotoxicity at 10 µM worked out at 2.75%.

Consider `Cc1ccc(NC(=O)Nc2c(O)c3ccccc3oc2=O)cc1C`, for which the cytotoxicity at 10 µM stood at 5.89%.

For `CC(C)NC(=O)[C@H]1C[C@H]2CN(C(=O)NCc3ccccc3)C[C@@H]1O2`, the cytotoxicity at 10 µM came to 5.5%.
